Measured values published in ChEMBL document CHEMBL3351600, “Sulfur, selenium and tellurium pseudopeptides: synthesis and biological evaluation” (Bioorg Med Chem, 2014).

Assays:
A-431 = experiment: Reduction in ROS in human A431 cells assessed as decrease in hydrogen peroxide level at 0.1 to 10 ng/ml after 1 hr by DCHFA assay; assay type: functional, cell-based
How it was run: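 A-431 cells were seeded at 10^5 per well and exposed to a range of compound concentrations for 1 h. They were then loaded with DCHFA probe for 30 min in the dark. Fluorescence was read immediately at ex/em 485/528 nm and expressed as arbitrary units per 10^5 cells.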

MDA-MB-435 = experiment: Growth inhibition of human MDA-MB-435 cells after 48 hrs; assay type: functional; settings: MDA-MB-435, 48 h; for CC50: read-out: pLC50 (the source's name) (converted); for TGI: read-out: pTGI (converted)
How it was run: (§1)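 NCI-60 human tumour cell line panel screen run at the US National Cancer Institute under its standard cytotoxicity protocol. It covers leukaemia, NSCLC, colon, CNS, melanoma, ovarian, renal, prostate and breast lines. An initial single-dose test was followed by five-dose testing with 48 h compound exposure.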

Saccharomyces cerevisiae = experiment: Antimicrobial activity against Saccharomyces cerevisiae assessed as inhibition at 20 ug/6 mm disk after 1 to 2 days by agar diffusion assay; assay type: functional
How it was run: (§2)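 Standard agar diffusion: 6-mm paper disks loaded with 20 µg of compound were placed on inoculated plates. Inhibition-zone diameter (mm) was read after 1 and 2 days of growth.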

[1] = Lipophilicity, log K of the compound by HPLC analysis
[2] = Growth inhibition of human OVCAR4 cells after 48 hrs; assay type: functional; settings: OVCAR-4, 48 h; for TGI: read-out: pTGI (converted); how it was run: as §1
[3] = Growth inhibition of human OVCAR5 cells after 48 hrs; assay type: functional; settings: OVCAR-5, 48 h; for TGI: read-out: pTGI (converted); how it was run: as §1
[4] = Growth inhibition of human HCC2998 cells after 48 hrs; assay type: functional; settings: HCC 2998, 48 h; for CC50: read-out: pLC50 (the source's name) (converted); for TGI: read-out: pTGI (converted); how it was run: as §1
SR = experiment: Growth inhibition of human SR cells after 48 hrs; assay type: functional; settings: for TGI: read-out: pTGI (converted)
How it was run: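 Run by the NCI 58-cell-line screen under its standard cytotoxicity protocol. Compounds were first tested at a single dose, then at five doses. Cells were exposed to compound for 48 h.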

Klebsiella pneumoniae = experiment: Antimicrobial activity against Klebsiella pneumoniae assessed as inhibition at 20 ug/6 mm disk after 1 to 2 days by agar diffusion assay; assay type: functional; how it was run: as §2
Candida albicans = experiment: Antimicrobial activity against Candida albicans assessed as inhibition at 20 ug/6 mm disk after 1 to 2 days by agar diffusion assay; assay type: functional; how it was run: as §2
CCRF-CEM = experiment: Growth inhibition of human CCRF-CEM cells after 48 hrs; assay type: functional; settings: for CC50: read-out: pLC50 (the source's name) (converted); for TGI: read-out: pTGI (converted); how it was run: as §1
MCF7 [5] = experiment: Cell cycle arrest in human MCF7 cells assessed as accumulation at S phase […] by propidium iodide staining-based flow cytometric analysis; assay type: functional
MCF7 [6] = experiment: Cell cycle arrest in human MCF7 cells assessed as accumulation at G0/G1 phase after 30 mins by propidium iodide staining-based flow cytometric analysis; assay type: functional
How it was run: (§3)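 MCF-7 cells (10^6) were treated with compounds for 24 h alongside a methanol vehicle control. They were fixed in cold 70% methanol at 4 °C for one day, washed in PBS and permeabilised with 0.1% saponin in PBS. They were then stained with propidium iodide plus RNase (1 mg/ml) for 30 min, and DNA-content distribution was read by FACScan flow cytometry.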

MCF7 [7] = experiment: Cell cycle arrest in human MCF7 cells assessed as accumulation at G2/M phase after 30 mins by propidium iodide staining-based flow cytometric analysis; assay type: functional; how it was run: as §3

## COc1ccc(N(CC(=O)NCCC[Te]c2ccccc2)C(=O)CNC(=O)OC(C)(C)C)cc1
A-431
  Activity: Dose-dependent effect
MDA-MB-435
  GI50: 3.31 µM
  CC50: 51.3 µM
  TGI: 13.5 µM
Saccharomyces cerevisiae
  diameter of the inhibition zone (DIZ): 0 mm
[1]
  log K: 0.05
[2]
  GI50: 22.4 µM
  LC50: > 100 µM
  TGI: > 100 µM
[3]
  GI50: 3.02 µM
  LC50: 38.9 µM
  TGI: 7.41 µM
[4]
  GI50: 2.57 µM
  CC50: 27.5 µM
  TGI: 6.61 µM
SR
  GI50: 1.66 µM
  LC50: > 100 µM
  TGI: 7.76 µM
Klebsiella pneumoniae
  diameter of the inhibition zone (DIZ): 12 mm
Candida albicans
  diameter of the inhibition zone (DIZ): 0 mm

## CC1=C(SCCC(=O)OCC(=O)NCCC[Te]c2ccccc2)C(=O)c2ccccc2C1=O
MDA-MB-435
  GI50: 4.27 µM
  CC50: 57.5 µM
  TGI: 15.8 µM
Saccharomyces cerevisiae
  diameter of the inhibition zone (DIZ): 0 mm
CCRF-CEM
  GI50: 2.4 µM
  CC50: > 100 µM
  TGI: 18.6 µM
[1]
  log K: -0.56
[2]
  GI50: 2.14 µM
  LC50: 29.5 µM
  TGI: 7.41 µM
[3]
  GI50: 2.75 µM
  LC50: 38 µM
  TGI: 8.51 µM
[4]
  GI50: 1.82 µM
  CC50: 13.5 µM
  TGI: 4.57 µM
Klebsiella pneumoniae
  diameter of the inhibition zone (DIZ): 13 mm
Candida albicans
  diameter of the inhibition zone (DIZ): 0 mm

## COc1ccc(N(CC(=O)NCCC[Te]c2ccccc2)C(=O)c2ccccc2)cc1
MCF7 [5]
  Activity: 6.19%
A-431
  Activity: Dose-dependent effect
MDA-MB-435
  GI50: 8.13 µM
  CC50: > 100 µM
  TGI: 30.2 µM
Saccharomyces cerevisiae
  diameter of the inhibition zone (DIZ): 0 mm
[1]
  log K: -0.65
[2]
  GI50: 12 µM
  LC50: 53.7 µM
  TGI: 25.1 µM
[3]
  GI50: 3.8 µM
  LC50: 52.5 µM
  TGI: 11.5 µM
MCF7 [6]
  Activity: 85.01%
[4]
  GI50: 3.02 µM
  CC50: 36.3 µM
  TGI: 8.13 µM
SR
  GI50: 2.82 µM
  LC50: > 100 µM
  TGI: 10 µM
Klebsiella pneumoniae
  diameter of the inhibition zone (DIZ): 12 mm
MCF7 [7]
  Activity: 8.8%
Candida albicans
  diameter of the inhibition zone (DIZ): 0 mm

## COc1ccc(N(CC(=O)NCCC[Te]c2ccccc2)C(=O)CCSC2=C(C)C(=O)c3ccccc3C2=O)cc1
MCF7 [5]
  Activity: 5.55%
MDA-MB-435
  GI50: 2.45 µM
  CC50: 26.9 µM
  TGI: 6.31 µM
Saccharomyces cerevisiae
  diameter of the inhibition zone (DIZ): 0 mm
CCRF-CEM
  GI50: 0.417 µM
  CC50: > 100 µM
  TGI: 2.51 µM
[1]
  log K: -0.54
[2]
  GI50: 2.63 µM
  LC50: 31.6 µM
  TGI: 10.2 µM
[3]
  GI50: 0.631 µM
  LC50: 6.46 µM
  TGI: 2.24 µM
MCF7 [6]
  Activity: 88.62%
[4]
  GI50: 1.23 µM
  CC50: 9.33 µM
  TGI: 3.39 µM
Klebsiella pneumoniae
  diameter of the inhibition zone (DIZ): 12 mm
MCF7 [7]
  Activity: 5.84%
Candida albicans
  diameter of the inhibition zone (DIZ): 0 mm
